Laboratory results reported in ChEMBL document CHEMBL1926631, “N⁴-Aryl-6-substitutedphenylmethyl-7H-pyrrolo[2,3-d]pyrimidine-2,4-diamines as receptor tyrosine kinase inhibitors” (Bioorg Med Chem, 2012).

Assays:
[1] = target: Epidermal growth factor receptor (Homo sapiens, UniProt P00533); assay: Inhibition of EGFR tyrosine kinase activity in EGF-stimulated human A431 cells after 60 mins by ELISA; assay type: cell-based, A-431
[2] = target: T1, Vascular endothelial growth factor receptor 2 (Homo sapiens, UniProt P35968); assay: Inhibition of VEGFR2 tyrosine kinase activity in VEGF-stimulated human U251 cells after 60 mins by ELISA; assay type: cell-based, U-251
[3] = target: Vascular endothelial growth factor receptor 1 (Homo sapiens, UniProt P17948); assay: Inhibition of VEGFR1 tyrosine kinase activity in VEGF-stimulated human A498 cells after 60 mins by ELISA; assay type: cell-based
How it was run: (§1)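 Lysed in ice-cold TBS/0.05% triton with protease and phosphatase inhibitors, heat/ethanol-fixed. Total phosphotyrosine read by HRP anti-phosphotyrosine with luminol chemiluminescence.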

[4] = target: Platelet-derived growth factor receptor beta (Homo sapiens, UniProt P09619); assay: Inhibition of PDGFRbeta tyrosine kinase activity in PDGF-BB-stimulated human SF-539 cells after 60 mins by ELISA; assay type: cell-based; how it was run: as §1
A-431 = assay: Cytotoxicity against EGFR overexpressing human A431 after 12 hrs by cyquant DNA dye-based fluorescence method; assay type: functional, cell-based; conditions: A-431, 12 h
[5] = target: T1, Vascular endothelial growth factor receptor 2; assay: Ratio of semaxanib IC50 to compound IC50 for VEGFR2 tyrosine kinase activity in VEGF-stimulated human U251 cells; assay type: cell-based; conditions: U-251
How it was run: (§2)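 U251 cells, which naturally express high VEGFR-2, were grown to 60–75% confluence, kept 18 h serum-free, then pre-treated 60 min with 0.10–333 μM inhibitor before 100 ng/mL VEGF for 10 min. Total tyrosine phosphorylation was read by fixed-cell HRP-anti-phosphotyrosine ELISA with luminol luminescence, as % of growth factor alone.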

[6] = target: T1, Vascular endothelial growth factor receptor 2; assay: Ratio of Sunitinib IC50 to compound IC50 for VEGFR2 tyrosine kinase activity in VEGF-stimulated human U251 cells; assay type: cell-based; conditions: U-251; how it was run: as §2

Platelet-derived growth factor receptor beta, sequence (P09619 whole entry): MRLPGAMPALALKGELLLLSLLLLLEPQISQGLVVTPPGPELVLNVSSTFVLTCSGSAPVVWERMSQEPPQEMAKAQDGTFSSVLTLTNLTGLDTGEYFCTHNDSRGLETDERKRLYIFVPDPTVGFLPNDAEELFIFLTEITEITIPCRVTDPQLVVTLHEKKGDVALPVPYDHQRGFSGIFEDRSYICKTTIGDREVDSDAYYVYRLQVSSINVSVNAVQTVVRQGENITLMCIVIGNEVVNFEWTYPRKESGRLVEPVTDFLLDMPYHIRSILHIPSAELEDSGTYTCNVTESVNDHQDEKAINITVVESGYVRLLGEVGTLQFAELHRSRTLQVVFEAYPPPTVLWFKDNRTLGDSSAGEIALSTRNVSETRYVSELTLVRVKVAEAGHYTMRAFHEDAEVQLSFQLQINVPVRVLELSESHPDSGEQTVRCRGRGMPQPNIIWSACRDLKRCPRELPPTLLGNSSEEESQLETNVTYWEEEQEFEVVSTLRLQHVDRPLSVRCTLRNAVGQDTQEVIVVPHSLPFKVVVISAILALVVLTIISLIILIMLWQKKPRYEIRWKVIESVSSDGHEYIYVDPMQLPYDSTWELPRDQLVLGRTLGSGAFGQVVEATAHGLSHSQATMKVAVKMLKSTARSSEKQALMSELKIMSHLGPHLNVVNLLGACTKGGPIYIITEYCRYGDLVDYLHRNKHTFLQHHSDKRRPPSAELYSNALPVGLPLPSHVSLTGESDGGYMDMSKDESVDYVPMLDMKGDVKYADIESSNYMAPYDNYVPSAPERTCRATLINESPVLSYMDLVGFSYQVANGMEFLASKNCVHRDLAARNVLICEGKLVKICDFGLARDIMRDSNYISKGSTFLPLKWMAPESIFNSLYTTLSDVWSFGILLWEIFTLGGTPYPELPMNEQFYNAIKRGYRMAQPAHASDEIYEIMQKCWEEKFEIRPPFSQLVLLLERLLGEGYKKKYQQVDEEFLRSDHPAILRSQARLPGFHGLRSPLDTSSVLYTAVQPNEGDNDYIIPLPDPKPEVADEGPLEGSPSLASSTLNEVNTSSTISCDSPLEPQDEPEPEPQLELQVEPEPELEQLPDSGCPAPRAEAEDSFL
T1 sequence (P35968 whole entry): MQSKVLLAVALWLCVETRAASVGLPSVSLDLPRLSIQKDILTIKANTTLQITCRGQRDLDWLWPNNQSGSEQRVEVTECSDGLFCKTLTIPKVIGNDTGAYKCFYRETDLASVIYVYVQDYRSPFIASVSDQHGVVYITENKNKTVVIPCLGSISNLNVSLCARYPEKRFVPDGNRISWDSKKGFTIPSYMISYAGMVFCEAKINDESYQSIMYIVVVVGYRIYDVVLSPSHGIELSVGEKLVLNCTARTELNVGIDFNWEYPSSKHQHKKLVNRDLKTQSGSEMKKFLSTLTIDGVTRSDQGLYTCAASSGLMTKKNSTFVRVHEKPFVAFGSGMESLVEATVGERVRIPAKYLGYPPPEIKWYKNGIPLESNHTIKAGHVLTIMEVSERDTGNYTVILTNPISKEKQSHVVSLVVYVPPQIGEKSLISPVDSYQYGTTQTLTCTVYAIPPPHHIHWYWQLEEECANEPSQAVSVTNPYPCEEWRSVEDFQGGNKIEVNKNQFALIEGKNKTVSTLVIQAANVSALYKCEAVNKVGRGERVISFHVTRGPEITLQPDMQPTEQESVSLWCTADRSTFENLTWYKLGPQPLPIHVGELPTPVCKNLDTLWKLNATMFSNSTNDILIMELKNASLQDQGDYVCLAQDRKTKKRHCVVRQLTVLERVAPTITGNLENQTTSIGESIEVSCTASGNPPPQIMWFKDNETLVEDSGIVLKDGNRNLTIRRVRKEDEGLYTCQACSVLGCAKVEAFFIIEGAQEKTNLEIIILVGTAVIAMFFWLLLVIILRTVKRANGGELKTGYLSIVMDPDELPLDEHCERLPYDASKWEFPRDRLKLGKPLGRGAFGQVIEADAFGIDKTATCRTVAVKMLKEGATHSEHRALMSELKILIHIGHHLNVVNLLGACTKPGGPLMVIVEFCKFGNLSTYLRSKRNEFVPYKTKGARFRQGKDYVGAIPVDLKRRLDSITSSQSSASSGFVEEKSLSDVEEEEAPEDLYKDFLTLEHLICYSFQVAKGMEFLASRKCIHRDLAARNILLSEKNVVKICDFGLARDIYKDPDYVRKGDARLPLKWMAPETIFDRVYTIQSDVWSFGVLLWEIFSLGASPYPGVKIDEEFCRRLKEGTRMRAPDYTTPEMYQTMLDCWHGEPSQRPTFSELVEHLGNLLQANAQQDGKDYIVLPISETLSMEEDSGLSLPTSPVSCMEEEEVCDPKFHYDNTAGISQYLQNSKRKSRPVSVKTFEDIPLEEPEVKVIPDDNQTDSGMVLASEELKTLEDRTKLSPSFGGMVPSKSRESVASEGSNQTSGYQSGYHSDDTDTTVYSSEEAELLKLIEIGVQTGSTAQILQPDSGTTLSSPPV
Epidermal growth factor receptor, sequence (P00533 whole entry): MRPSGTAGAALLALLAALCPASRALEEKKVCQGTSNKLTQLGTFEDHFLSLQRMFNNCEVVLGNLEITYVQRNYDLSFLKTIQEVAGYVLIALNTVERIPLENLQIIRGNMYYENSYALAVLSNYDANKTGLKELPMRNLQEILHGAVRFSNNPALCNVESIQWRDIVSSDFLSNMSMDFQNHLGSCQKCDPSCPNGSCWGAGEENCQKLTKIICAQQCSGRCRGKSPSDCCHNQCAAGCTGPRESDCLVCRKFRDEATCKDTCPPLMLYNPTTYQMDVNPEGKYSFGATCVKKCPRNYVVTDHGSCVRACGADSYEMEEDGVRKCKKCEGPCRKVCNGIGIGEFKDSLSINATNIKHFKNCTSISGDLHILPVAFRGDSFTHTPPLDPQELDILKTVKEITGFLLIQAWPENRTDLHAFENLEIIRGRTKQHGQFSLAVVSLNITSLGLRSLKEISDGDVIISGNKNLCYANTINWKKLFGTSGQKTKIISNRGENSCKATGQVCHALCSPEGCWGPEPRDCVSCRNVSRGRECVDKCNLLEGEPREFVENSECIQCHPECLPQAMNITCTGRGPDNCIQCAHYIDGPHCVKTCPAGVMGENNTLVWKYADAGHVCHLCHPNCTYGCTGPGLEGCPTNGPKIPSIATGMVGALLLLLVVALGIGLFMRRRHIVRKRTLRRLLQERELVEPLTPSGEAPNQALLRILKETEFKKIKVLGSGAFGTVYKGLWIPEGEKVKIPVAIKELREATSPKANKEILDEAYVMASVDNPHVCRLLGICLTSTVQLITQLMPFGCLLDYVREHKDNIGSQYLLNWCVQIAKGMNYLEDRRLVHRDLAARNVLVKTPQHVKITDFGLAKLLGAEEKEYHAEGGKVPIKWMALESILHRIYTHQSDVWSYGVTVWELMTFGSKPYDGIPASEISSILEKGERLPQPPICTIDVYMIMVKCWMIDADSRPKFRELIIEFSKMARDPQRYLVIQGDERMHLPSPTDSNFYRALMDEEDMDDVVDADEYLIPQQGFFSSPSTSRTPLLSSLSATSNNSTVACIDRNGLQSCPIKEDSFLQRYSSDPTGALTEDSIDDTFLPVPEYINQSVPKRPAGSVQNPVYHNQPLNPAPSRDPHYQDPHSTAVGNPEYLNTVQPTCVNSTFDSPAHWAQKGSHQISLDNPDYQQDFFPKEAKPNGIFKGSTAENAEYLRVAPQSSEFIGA
Vascular endothelial growth factor receptor 1, sequence (P17948 whole entry): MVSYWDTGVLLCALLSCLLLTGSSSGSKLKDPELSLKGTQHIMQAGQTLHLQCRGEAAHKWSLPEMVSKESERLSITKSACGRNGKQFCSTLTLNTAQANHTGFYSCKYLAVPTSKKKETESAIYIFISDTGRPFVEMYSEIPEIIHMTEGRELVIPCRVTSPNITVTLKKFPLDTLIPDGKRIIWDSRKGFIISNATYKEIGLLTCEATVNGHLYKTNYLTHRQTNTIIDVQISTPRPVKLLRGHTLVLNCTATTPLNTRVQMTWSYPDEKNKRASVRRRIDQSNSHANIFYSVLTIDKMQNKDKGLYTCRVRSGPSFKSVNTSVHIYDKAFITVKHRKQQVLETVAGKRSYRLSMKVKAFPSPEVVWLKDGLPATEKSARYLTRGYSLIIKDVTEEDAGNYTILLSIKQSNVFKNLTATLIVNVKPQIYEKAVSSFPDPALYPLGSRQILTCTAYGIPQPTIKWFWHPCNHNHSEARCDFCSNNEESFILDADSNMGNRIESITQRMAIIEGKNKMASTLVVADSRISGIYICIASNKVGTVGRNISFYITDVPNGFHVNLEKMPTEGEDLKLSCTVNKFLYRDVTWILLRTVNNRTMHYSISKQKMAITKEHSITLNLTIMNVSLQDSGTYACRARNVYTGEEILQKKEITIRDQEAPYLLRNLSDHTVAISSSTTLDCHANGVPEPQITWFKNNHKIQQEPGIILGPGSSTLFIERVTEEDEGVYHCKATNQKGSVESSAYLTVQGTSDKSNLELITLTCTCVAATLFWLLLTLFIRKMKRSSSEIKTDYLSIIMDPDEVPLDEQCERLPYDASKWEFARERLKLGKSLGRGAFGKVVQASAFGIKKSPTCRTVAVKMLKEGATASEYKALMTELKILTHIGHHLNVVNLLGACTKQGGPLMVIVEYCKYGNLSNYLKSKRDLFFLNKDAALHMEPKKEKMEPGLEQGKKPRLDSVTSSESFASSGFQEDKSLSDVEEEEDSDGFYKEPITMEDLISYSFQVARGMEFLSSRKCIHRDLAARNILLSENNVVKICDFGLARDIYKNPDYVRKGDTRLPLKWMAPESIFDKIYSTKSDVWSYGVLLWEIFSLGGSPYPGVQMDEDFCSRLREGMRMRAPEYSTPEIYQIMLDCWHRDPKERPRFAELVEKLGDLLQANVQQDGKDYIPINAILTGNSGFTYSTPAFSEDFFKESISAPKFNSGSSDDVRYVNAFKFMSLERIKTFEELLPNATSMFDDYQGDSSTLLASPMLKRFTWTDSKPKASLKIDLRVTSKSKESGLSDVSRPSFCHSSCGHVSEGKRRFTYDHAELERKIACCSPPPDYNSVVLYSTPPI

| IC50 [1] | IC50 [2] | IC50 [3] | IC50 [4] | Ratio IC50 [5] | Ratio IC50 [6] | Structure (SMILES) | IC50 (A-431) |
| --- | --- | --- | --- | --- | --- | --- | --- |
| 113 µM | 0.1 µM | 186 µM | 146 µM | 120 | 189 | COc1ccc(OC)c(Cc2cc3c(Nc4ccc(Cl)cc4F)nc(N)nc3[nH]2)c1 | 13.4 µM |
| > 200 µM | 0.48 µM | > 200 µM | 193 µM | 25 | 39 | Nc1nc(Nc2ccc(Cl)cc2F)c2cc(Cc3cccc4ccccc34)[nH]c2n1 | 46.7 µM |
| > 200 µM | 56.7 µM | 15.2 µM | 44.3 µM |  |  | COc1ccc(OC)c(Cc2cc3c(Nc4ccc(Cl)cc4)nc(N)nc3[nH]2)c1 | 5.8 µM |
| 0.24 µM | 45.4 µM | 45.9 µM | > 300 µM |  |  | Cc1ccccc1Cc1cc2c(Nc3ccc(Cl)cc3)nc(N)nc2[nH]1 | 5.6 µM |
|  | 32.1 µM | > 200 µM |  |  |  | Nc1nc(Nc2ccc(Cl)cc2)c2cc(Cc3cccc4ccccc34)[nH]c2n1 |  |
|  | 0.62 µM |  |  |  |  | COc1ccc(OC)c(Cc2cc3c(Nc4cccc(Br)c4)nc(N)nc3[nH]2)c1 | > 50 µM |
| > 200 µM | 29.8 µM | 16 µM | > 300 µM |  |  | Cc1ccccc1Cc1cc2c(Nc3ccc(Cl)cc3F)nc(N)nc2[nH]1 | > 200 µM |
